# Legend:
# [1] = Unbound brain-to-plasma concentration ratio in mouse at 10 mg/kg, po after 4 hrs; format: ADME, organism-based; design: dose 10 mg/kg, route oral; conditions: brain and plasma (unbound), read-out: K(p,uu,brain)
# [2] = Unbound brain-to-plasma concentration ratio in mouse at 10 mg/kg, po after 1 hr; format: ADME, organism-based; design: dose 10 mg/kg, route oral; conditions: brain and plasma (unbound), read-out: K(p,uu,brain)
# [3] = tested on: Brain; test: Free drug level in mouse brain at 10 mg/kg, po after 4 hrs; format: ADME, organism-based; design: dose 10 mg/kg, route oral; conditions: in vivo
# [4] = tested on: Brain; test: Free drug level in mouse brain at 10 mg/kg, po after 1 hr; format: ADME, organism-based; design: dose 10 mg/kg, route oral; conditions: in vivo
# [5] = tested on: Plasma; test: Free plasma concentration in mouse at 10 mg/kg, po after 4 hrs; format: ADME, organism-based; design: dose 10 mg/kg, route oral; conditions: in vivo
# [6] = Oral bioavailability in mouse at 10 mg/kg; format: ADME, organism-based; conditions: in vivo
# [7] = tested on: Plasma; test: Free plasma concentration in mouse at 10 mg/kg, po after 1 hr; format: ADME, organism-based; design: dose 10 mg/kg, route oral; conditions: in vivo
# [8] = Clearance in mouse at 3 mg/kg, iv and 10 mg/kg, po; format: ADME, organism-based; conditions: in vivo
# [9] = Clearance in mouse liver microsomes at 1 uM after 20 mins by LC-MS/MS analysis in presence of NADPH; format: ADME, Microsome
# [10] = Drug uptake in Hartley guinea pig CSF at 150 mg/kg, po formulated with 40/10/50 PEG/ethanol/H2O after 3 hrs; format: ADME, organism-based, Cavia porcellus, Cerebrospinal fluid; design: dose 150 mg/kg, route oral; conditions: read-out: Drug uptake
# In short: (§1)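 Male Hartley guinea pigs, 6–8 per group, were dosed orally at 4–5 mL/kg and euthanized with intraperitoneal euthasol at set times. CSF (40–100 μL) was collected post-mortem by cisterna magna puncture into tubes containing 10% BSA, then snap-frozen for analysis. Drug concentration was determined in the CSF; plasma and brain were also sampled.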
# [11] = Drug uptake in Hartley guinea pig CSF at 50 mg/kg, po formulated with 40/10/50 PEG/ethanol/H2O after 3 hrs; format: ADME, organism-based, Cavia porcellus, Cerebrospinal fluid; design: dose 50 mg/kg, route oral; conditions: read-out: Drug uptake; in short: as §1
# [12] = Free plasma concentration in Hartley guinea pig at 150 mg/kg, po formulated with 40/10/50 PEG/ethanol/H2O after 3 hrs; format: ADME, organism-based, Cavia porcellus; design: dose 150 mg/kg, route oral; conditions: in vivo
# In short: (§2)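 Male Sprague–Dawley rats or male Hartley guinea pigs (6−8 weeks, 250−350 g), 6−8 per group, given vehicle or compound orally at 4−5 mL/kg. At set times after dosing, rats were killed by CO₂ and guinea pigs by ip euthasol (250 mg/kg). Plasma came from cardiac-puncture blood in EDTA. CSF was taken by cisterna magna puncture into 10% BSA and snap frozen.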
# [13] = Free plasma concentration in Hartley guinea pig at 50 mg/kg, po formulated with 40/10/50 PEG/ethanol/H2O after 3 hrs; format: ADME, organism-based, Cavia porcellus; design: dose 50 mg/kg, route oral; conditions: in vivo
# In short: (§3)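 Male Hartley guinea pigs, 6−8 weeks, 250−350 g, 6−8 per group, given a single oral dose or vehicle at 4−5 mL/kg. Euthanized with euthasol 250 mg/kg ip at set times. Whole blood was taken post-mortem by cardiac puncture into EDTA and centrifuged at 4 °C. Plasma was stored at −20 °C for drug analysis.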
# [14] = Clearance in human liver microsomes at 1 uM after 20 mins by LC-MS/MS analysis in presence of NADPH; format: ADME, Microsome
# [15] = Clearance in cynomolgus monkey liver microsomes at 1 uM after 20 mins by LC-MS/MS analysis in presence of NADPH; format: ADME, Macaca fascicularis, Microsome
# [16] = Clearance in guinea pig liver microsomes at 1 uM after 20 mins by LC-MS/MS analysis in presence of NADPH; format: ADME, Cavia porcellus, Microsome; conditions: read-out: CLH
# [17] = Clearance in rat liver microsomes at 1 uM after 20 mins by LC-MS/MS analysis in presence of NADPH; format: ADME, Microsome
# [18] = Drug uptake in Hartley guinea pig CSF at 150 mg/kg, po formulated with 0.5% HPMC/0.5% Tween 80 after 5 hrs; format: ADME, organism-based, Cavia porcellus, Cerebrospinal fluid; design: dose 150 mg/kg, route oral; conditions: read-out: Drug uptake; in short: as §1
# [19] = Drug uptake in Hartley guinea pig CSF at 75 mg/kg, po formulated with 0.5% HPMC/0.5% Tween 80 after 5 hrs; format: ADME, organism-based, Cavia porcellus, Cerebrospinal fluid; design: dose 75 mg/kg, route oral; conditions: read-out: Drug uptake; in short: as §2
# [20] = Unbound brain-to-plasma concentration ratio in Hartley guinea pig at 75 mg/kg, po formulated with 0.5% HPMC/0.5% Tween 80 after 5 hrs; format: ADME, organism-based, Cavia porcellus; design: dose 75 mg/kg, route oral; conditions: read-out: K(p,uu,brain)
# [21] = Free drug level in Hartley guinea pig brain at 75 mg/kg, po formulated with 0.5% HPMC/0.5% Tween 80 after 5 hrs; format: ADME, organism-based, Cavia porcellus; design: dose 75 mg/kg, route oral; conditions: in vivo; in short: as §2
# [22] = Free plasma concentration in Hartley guinea pig at 150 mg/kg, po formulated with 0.5% HPMC/0.5% Tween 80 after 5 hrs; format: ADME, organism-based, Cavia porcellus; design: dose 150 mg/kg, route oral; conditions: in vivo; in short: as §2
# [23] = Free plasma concentration in Hartley guinea pig at 75 mg/kg, po formulated with 0.5% HPMC/0.5% Tween 80 after 5 hrs; format: ADME, organism-based, Cavia porcellus; design: dose 75 mg/kg, route oral; conditions: in vivo; in short: as §3
SMILES,Kp uu at 4 h [1],Kp uu at 1 h [2],Drug uptake(free) [3] [nM],Drug uptake(free) [4] [nM],Cp(f) [5] [nM],bioavailability [6] [%],Cp(f) [7] [nM],clearance [8] [mL/min/kg],CLhep predicted at 1 µM [9] [mL/min/kg],CLhep predicted at 1 µM [14] [mL/min/kg],CLhep predicted at 1 µM [15] [mL/min/kg],CLint scaled at 1 µM [16] [mL/min/kg],CLhep predicted at 1 µM [17] [mL/min/kg],other results
CN1C(=O)C2(CC(C)(C)Sc3ccc(-c4cc(F)cc(Cl)c4)cc32)N=C1N (racemic),0.46,0.29,1.6,0.7,3.6,52,2.2,69,47,,,,,
CN1C(=O)C2(CC(C)(C)Oc3ccc(-c4cc(F)cc(Cl)c4)cc32)N=C1N (racemic),0.22,0.09,7,3.8,32,79,42,12,15,,,,,

# Further lines, with some results ahead:
Kp uu at 4 h [1],Kp uu at 1 h [2],Drug uptake(free) [3] [nM],Drug uptake(free) [4] [nM],Cp(f) [5] [nM],bioavailability [6] [%],Cp(f) [7] [nM],clearance [8] [mL/min/kg],CLhep predicted at 1 µM [9] [mL/min/kg],CLhep predicted at 1 µM [14] [mL/min/kg],CLhep predicted at 1 µM [15] [mL/min/kg],CLint scaled at 1 µM [16] [mL/min/kg],CLhep predicted at 1 µM [17] [mL/min/kg],SMILES,other results
0.18,0.08,5.1,3.7,29,62,47,67,59,,,,,CN1C(=O)C2(CC(C)(C)Cc3ccc(-c4cccnc4F)cc32)N=C1N (racemic),
1.1,1,13,120,12,34,120,126,16,,,,,CC1(C)Cc2ccc(-c3cncnc3)cc2C2(COC(N)=N2)C1 (racemic),
,,,,,,,,23,3,29,12,28,CC1(C)Cc2ccc(-c3cncnc3)cc2[C@@]2(COC(N)=N2)C1,concentration at 3 h [10]: 5610 nM; concentration at 3 h [11]: 888 nM; Cp(f) [12]: 6673 nM; Cp(f) [13]: 3019 nM
,,,,,,,,24,3,12,26,60,CN1C(=O)[C@]2(CC(C)(C)Cc3ccc(-c4cccnc4F)cc32)N=C1N,concentration at 5 h [18]: 247 nM; concentration at 5 h [19]: 20 nM; Kp uu at 5 h [20]: 0.037; Drug uptake(free) [21]: 11 nM; Cp(f) [22]: 562 nM; Cp(f) [23]: 304 nM

# — ChEMBL document CHEMBL2346596, “Spirocyclic β-site amyloid precursor protein cleaving enzyme 1 (BACE1) inhibitors: from hit to lowering of cerebrospinal fluid (CSF) amyloid β in a higher species” (J Med Chem, 2013)
